Seven molecules from PubChem BioAssay can be followed below.

Assay [1] is described as follows: inhibitors of TNFa-induced NFkB p65 translocation, primary screen, imaging, HUVEC, MLSMR starter and 10KST1 sets (AID 438;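 active = inhibition above 20% together with a positive visual image hit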;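 also: compound added about 3h40 before a 20 min TNFalpha stimulation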;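 as to inhibition: signal is the nuclear over cytoplasmic p65 intensity ratio per well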). The conditions noted are these: HUVEC TNFa-induced p65 nuclear translocation; cell count: measured here: nuclei count (cytotoxicity indicator), at 2.08 µM; inhibition: at 2 µM, stronger effect = higher value, 0% TNFa-plus-vehicle, 100% no-TNFa wells.
Assay [2] can be described thus: endothelial E-selectin expression blockers – imaging, HUVEC, immunofluorescence, MLSMR starter and 10KST1 sets, primary screen (AID 487;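 active = visually confirmed hit in the image check and inhibition above 20%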;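 as to inhibition: signal is fraction of cell area covered by stained E-selectin grains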;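 as to nuclei count: 100% = median nuclei count of all wells on the same plate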). The following applies: HUVEC TNFalpha-induced E-selectin immunofluorescence imaging, at 2 µM; inhibition: stronger effect = higher value; nuclei count: measured here: cell number, toxicity.
The nature of assay [3]: Primary imaging screen for DUSP6 inhibitors that restore phospho-Erk in transfected HeLa cells, chemical complementation (AID 609).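 As to inhibition: phospho-Erk level distribution per well compared with pooled transfected vehicle control wells.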 The following applies: HeLa MKP-3 transfected, phospho-Erk imaging KS statistic, at 10 µM, cells stimulated with TPA for 15 min.
The target in assay [4] is Dual specificity protein phosphatase 6 (Homo sapiens) (UniProt Q16828). Described as above. The following applies: HeLa MKP-3 transfected, phospho-Erk imaging KS statistic; at 10 µM; stronger effect = higher value; cells stimulated with TPA for 15 min.
Dual specificity protein phosphatase 6 (Homo sapiens), sequence (Q16828 whole entry, looked up): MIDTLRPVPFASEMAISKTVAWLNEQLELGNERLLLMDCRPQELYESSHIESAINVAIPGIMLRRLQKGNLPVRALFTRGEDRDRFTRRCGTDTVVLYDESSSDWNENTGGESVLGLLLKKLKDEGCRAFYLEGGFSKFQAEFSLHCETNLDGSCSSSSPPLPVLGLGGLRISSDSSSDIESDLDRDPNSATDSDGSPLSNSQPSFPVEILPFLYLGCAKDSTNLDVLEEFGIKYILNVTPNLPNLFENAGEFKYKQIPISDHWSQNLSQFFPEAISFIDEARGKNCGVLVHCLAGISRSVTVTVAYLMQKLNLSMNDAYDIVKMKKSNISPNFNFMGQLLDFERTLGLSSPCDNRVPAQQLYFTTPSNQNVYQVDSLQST
Assay [5] has as its target Voltage-gated potassium channel subunit beta-2 (Rattus norvegicus) (UniProt P62483). Briefly: inhibitors of rat Kvbeta2 reductase activity – biochemical, NADPH fluorescence, primary screen (AID 622;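 active = fluorescence slope higher than the sample average by over 3 SD, cut at about -0.22 in these data, passing the limit was not always enough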;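 also: slope of raw intensity against log time taken from 70 to 1610 s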). The following applies: recombinant KvBeta, 4-cyanobenzaldehyde reduction, at 10 µM, stronger effect = higher value.
For assay [6] the target is unchanged. Briefly: enhancers of rat Kvbeta2 NADPH turnover – biochemical, NADPH fluorescence, primary screen (AID 623;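 active = NADPH fluorescence slope more negative than the mean of all samples by about 3 SD, 99.7% confidence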;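 also: fluorescence intensity change per second fitted from 20 to 320 s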). The following applies: Recombinant KvBeta, NADPH fluorescence decrease slope, 10 min; at 10 µM; stronger effect = lower value.
In assay [7] the target is Alpha-2C adrenergic receptor (Homo sapiens) (UniProt P18825). Description: compounds altering alpha2C-coupled GIRK flux – cell-based, HEK293 alpha2C/GIRK1/2, thallium flux, primary screen (AID 624;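 active = fluorescence slope after compound addition differing from the mean of all screened samples at 99.7% confidence, in either direction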;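 also: slope of fluorescence ratio to pre-addition baseline per second over 15 to 24 s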). The conditions noted are these: thallium flux BTC fluorescence, at 10 µM, actives lie on both sides.
Alpha-2C adrenergic receptor (Homo sapiens), sequence (P18825 whole entry, looked up): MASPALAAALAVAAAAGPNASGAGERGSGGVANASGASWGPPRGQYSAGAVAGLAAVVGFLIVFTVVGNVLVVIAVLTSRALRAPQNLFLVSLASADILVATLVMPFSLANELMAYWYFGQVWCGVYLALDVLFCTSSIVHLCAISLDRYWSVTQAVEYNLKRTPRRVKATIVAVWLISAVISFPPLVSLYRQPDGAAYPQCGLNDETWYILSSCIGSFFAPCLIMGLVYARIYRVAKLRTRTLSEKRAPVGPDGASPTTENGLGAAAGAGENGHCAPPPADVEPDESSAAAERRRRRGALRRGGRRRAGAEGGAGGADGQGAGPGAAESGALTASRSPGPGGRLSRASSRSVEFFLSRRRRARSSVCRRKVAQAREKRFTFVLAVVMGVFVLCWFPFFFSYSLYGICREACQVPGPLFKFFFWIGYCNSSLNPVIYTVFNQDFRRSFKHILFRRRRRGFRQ
Assay [8] in a line: inhibitors of larval lipid processing in zebrafish, primary screen, whole organism, PED6 fluorescence, gall bladder and intestine (AID 686;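 active = a full or partial loss of lipid-probe fluorescence in the fish gall bladder, intestine or both, judged by eye; inactive = no fluorescence loss, or compound toxic to the fish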;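 also: larvae 5 to 7 days old with five fish per well; signal comes from phospholipase A2 cleavage of quenched PED6 carried via bile; overnight exposure to compound and PED6 before scoring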). The following applies: Zebrafish larvae PED6 lipid processing, fluorescence scoring; screened at 20 µM (by protocol). In outline:
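Test system – live zebrafish larvae aged 5-7 days, whole organism · Buffer or medium – E3 fish medium · Reagent – quenched phospholipase substrate PED6, 100 nM final, ingested by larvae · Doses – 20 µM single dose · Incubation – overnight compound and PED6 incubation · Technique – visual fluorescence microscopy scoring of gall bladder, gut · Read-out basis – visual per-well fluorescence inhibition score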

Assay [9] in a line: loss of swimming-algae plug formation – whole organism, Chlamydomonas reinhardtii, WT vs cilia-less mutant, absorbance, 96-well, primary screen (AID 463189;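 active = inhibition at or above 50% relative to wild type and mutant plate controls; inactive = inhibition below 50%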;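 also: 0% = wild type cc124 cells in DMSO and 100% = ciliumless bld1 mutant cells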). The conditions noted are these: Chlamydomonas reinhardtii gravitaxis, OD600 absorbance, 2 days; at 10 µM; stronger effect = higher value.
Setting [10] is: measured here: cell density z-score.
Setting [11] is: measured here: nuclear c-Myc green intensity z-score.
Setting [12] is: measured here: nuclear pErk red intensity z-score, stronger effect = higher value.

The structures appear in SMILES notation. Calls of active or inactive are those of the source.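 The calls were made as follows, unless noted: active = compounds giving at least 50% inhibition in the cell-based MKP-3 phosphatase rescue imaging test; inactive = the rest.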

Voltage-gated potassium channel subunit beta-2 (Rattus norvegicus), sequence (P62483 whole entry, looked up): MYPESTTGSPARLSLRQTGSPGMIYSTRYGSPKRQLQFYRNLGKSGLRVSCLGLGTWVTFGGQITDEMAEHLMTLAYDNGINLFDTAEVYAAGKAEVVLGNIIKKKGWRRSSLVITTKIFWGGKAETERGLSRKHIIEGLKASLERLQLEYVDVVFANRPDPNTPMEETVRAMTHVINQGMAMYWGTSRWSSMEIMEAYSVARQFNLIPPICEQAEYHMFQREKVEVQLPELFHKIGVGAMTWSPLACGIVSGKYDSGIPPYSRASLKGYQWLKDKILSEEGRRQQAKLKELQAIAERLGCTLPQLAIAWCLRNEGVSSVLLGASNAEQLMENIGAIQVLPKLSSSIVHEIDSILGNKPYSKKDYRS

With `CCOC(=O)c1ccc(NC(=O)Cn2nnc3ccccc32)cc1`, in assay [1], the cell count was determined as 333. The inhibition – broadly, the drop in the measured response relative to a control, in per cent – is -8.2% (inactive) in [1], -17.3% (inactive) in [2], 7.48% (inactive) in [4] and 37.7% (inactive) in assay [9]. Further, in assay [2], the nuclei count was 84.8%. For the same molecule, the z-score in assay [3] (setting [10]) is 0.667; in assay [3] (setting [11]), 0.595; in assay [3] (setting [12]), -0.72. Also, the fluorescence slope in [5] was -0.538 (inactive). In [6], the NADPH fluorescence slope is -0.000163 (inactive). In addition, the slope in assay [7] was 0.0051 (inactive). The molecule was classed as inactive in [8].
Regarding `Nc1nnc(CC2=CCCCC2)s1`, the cell count in assay [1] was 579. Further, the inhibition in assay [1] is -13.4% (inactive); in assay [2], 28.3% (inactive); in [4] it was -9.66% (inactive); in assay [9], 8.68% (inactive). This molecule had a nuclei count in assay [2] of 152%. The z-score in [3] (setting [10]) is -0.93; in [3] (setting [11]), 0.818; in assay [3] (setting [12]), -0.135. Further, the fluorescence slope in assay [5] was -0.396 (inactive). Further, the NADPH fluorescence slope in assay [6] is -3.4e-05 (inactive). Moreover, in assay [7], the slope was 0.00749 (inactive). Further, the outcome in [8] was inactive.
With `CCSc1nnc(N(CCC#N)CCC#N)s1`, the cell count in assay [1] came out at 364. Also, the inhibition is -4.7% (inactive) in assay [1], -60.2% (inactive) in assay [2], 5.57% (inactive) in assay [4] and -11.4% (inactive) in [9]. In assay [2], this molecule displayed a nuclei count of 114%. The z-score is -0.814 in assay [3] (setting [10]), 0.606 in [3] (setting [11]) and -1.64 in [3] (setting [12]). In assay [5], the fluorescence slope was -0.474 (inactive). Besides, in [6], the NADPH fluorescence slope was -5.4e-06 (inactive). In addition, the slope in assay [7] was 0.00528 (inactive). In addition, in [8], the outcome was inactive.
For `CCCOc1ccc(/C(O)=C2/C(=O)C(=O)N(CCCN3CCOCC3)C2c2ccncc2)cc1` (stereo unspecified), the cell count in assay [1] was 398. For the same molecule, the inhibition in assay [1] was -0.5% (inactive); in [2], -151% (inactive); in assay [4] it was -8.27% (inactive); in [9] it was 0.312% (inactive). The nuclei count in [2] amounted to 145%. Moreover, the results for the z-score in [3] (setting [10]), in [3] (setting [11]) and in assay [3] (setting [12]) were 0.781, 0.803 and -0.95, respectively. In addition, the fluorescence slope in [5] is -0.341 (inactive). The NADPH fluorescence slope in [6] is -1.2e-05 (inactive). Further, the slope in [7] is 0.0051 (inactive). For the same molecule, the outcome in assay [8] was inactive.
`COc1ccc(C2=Nn3c(nnc3-c3ccccn3)SC2)cc1OC`: the cell count in assay [1] amounted to 593. Also, the inhibition was -10% (inactive) in assay [1], 60% (inactive) in assay [2], -16.8% (inactive) in assay [4] and 9.28% (inactive) in assay [9]. This molecule showed a nuclei count in assay [2] of 100%. Also, the z-score in assay [3] (setting [10]) is 1.34; in assay [3] (setting [11]), 0.0492; in [3] (setting [12]) it was -0.154. The fluorescence slope in [5] was -0.476 (inactive). Also, the NADPH fluorescence slope in assay [6] is -0.000137 (inactive). For the same molecule, the slope in assay [7] is 0.00709 (inactive). In assay [8], the result was inactive.
`CCOC(=O)c1[nH]c2ccc(OC)cc2c1NC(=O)CCN1CCN(Cc2ccccc2)CC1`: in assay [1], the cell count turned out to be 541. Moreover, the inhibition in assay [1] is -11.2% (inactive); in [2], -92.4% (inactive); in [4], 1.12% (inactive); in [9], 16.3% (inactive). This molecule had a nuclei count in assay [2] of 165%. Further, the z-score in assay [3] (setting [10]) was 1.87; in assay [3] (setting [11]) it was 1.32; in assay [3] (setting [12]) it was -0.24. For the same molecule, the fluorescence slope in [5] is -0.173 (inactive). Besides, the NADPH fluorescence slope in assay [6] is -2.9e-05 (inactive). In addition, the slope in assay [7] is 0.00459 (inactive). In addition, the molecule was called inactive in assay [8].
As for `COC(=O)c1c(NC(=O)c2nn(C)cc2Cl)sc2c1CCCC2`, the cell count in [1] amounted to 650. For the same molecule, the inhibition was 4.5% (inactive) in assay [1], -19.9% (inactive) in assay [2], 2.46% (inactive) in [4] and 23.3% (inactive) in assay [9]. Moreover, the nuclei count in [2] was 179%. Further, the figures for the z-score in assay [3] (setting [10]), in assay [3] (setting [11]) and in [3] (setting [12]) were -0.637, -1.15 and 1.29, respectively. Further, the fluorescence slope in assay [5] is -0.389 (inactive). Besides, the NADPH fluorescence slope in [6] was -3.5e-05 (inactive). Besides, the slope in assay [7] was 0.00842 (inactive). For the same molecule, the molecule was classed as inactive in [8].
